{"source": "paper PMC2196149", "about": "(The Journal of Experimental Medicine, 1997)", "key": {"S15 CTL": {"tested_on": "S15 CTL", "experiment": "51Cr release cytolytic assay, P815 targets, clone S15", "type": "cell-based, mice", "conditions": "51Cr-labeled P815 targets; partial recognition", "summary_of_the_method": "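Cloned CTL are tested on 51Cr-labeled P815 mastocytoma targets (DMEM, 5% FCS, 10 mM Hepes), 2 × 10^3/well, with threefold dilutions of peptide derivative. CTL (6 × 10^3/well) added after 15 min; 4 h at 37°C. Supernatant 51Cr measured. Specific lysis = 100 × (experimental − spontaneous)/(total − spontaneous release).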"}, "[1]": {"tested_on": "seven IASA-YIPSAEK(ABA)I-specific CTL clones", "experiment": "51Cr release cytolytic assay, P815 targets, seven CTL clones", "type": "cell-based, mice", "conditions": "clones S1, S4, S14, S15, S17, S18, T1; 51Cr-labeled P815 targets; wt = 1 (Fig. 3 A)"}, "S15 CTL / A20 cells": {"tested_on": "S15 CTL / A20 cells", "experiment": "51Cr release cytolytic assay, A20 targets, clone S15", "type": "cell-based, mice", "conditions": "51Cr-labeled A20 cells, E/T 3:1, 8 h; representative experiment (Fig. 4 A)", "summary_of_the_method": "(§1)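 Murine H-2Kd-restricted CTL clone specific for a photoreactive derivative of a Plasmodium berghei circumsporozoite 252–260 peptide. Targets are 51Cr-labeled A20 B lymphoma cells or their Fas-lacking variant, 2 × 10^3/well, in threefold dilutions of peptide derivative in DMEM + 5% FCS + 10 mM Hepes. CTL (6 × 10^3/well) added after 15 min; 8 h at 37°C. Supernatant 51Cr counted. Specific lysis = 100 × (experimental − spontaneous)/(total − spontaneous).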"}, "[2]": {"tested_on": "S15 CTL / A20 Fas^− cells", "experiment": "51Cr release cytolytic assay, A20 Fas^− targets, clone S15", "type": "cell-based, mice", "conditions": "51Cr-labeled A20 Fas^− cells, E/T 3:1, 8 h; representative experiment (Fig. 4 B)", "summary_of_the_method": "as §1"}, "TCR on CTL S17": {"tested_on": "TCR on CTL S17", "experiment": "TCR-ligand dissociation, clone S17", "type": "binding, mice", "conditions": "preliminary, unpublished results"}, "TCR on CTL S4": {"tested_on": "TCR on CTL S4", "experiment": "TCR-ligand dissociation, clone S4", "type": "binding, mice", "conditions": "preliminary, unpublished results"}, "S14 CTL": {"tested_on": "S14 CTL", "experiment": "inhibition of recognition of photocross-linked IASA-YIPSAEK", "type": "cell-based, mice", "conditions": "P815 cells photocross-linked with suboptimal IASA-YIPSAEK(ABA)I (Fig. 5 B)"}, "TCR on CTL T1": {"tested_on": "TCR on CTL T1", "experiment": "TCR-ligand dissociation, clone T1", "type": "binding, mice", "conditions": "preliminary, unpublished results"}}, "note": "Primed or numbered codes have the meaning given here. No end group written: not given here. *: point of attachment. IASA″ = iodo-4-azidosalicylic acid, on the N-terminus in place of PbCS S-252; Benzoyl(4-N3) = [N-]=[N+]=Nc1ccc(C(=O)*)cc1; IASA = iodo-4-azidosalicylic acid"}
{"substance": "IASA-YIPSAEK(ASA)I [K259(ASA)]", "values": [{"measurement": "plateau of specific lysis, S15 CTL", "setting": "S15 CTL", "result": "≤ 30", "unit": "%"}, {"measurement": "normalized relative antigenic activities over seven CTL clones", "setting": "[1]", "result": "efficiently recognized by all clones, except by clone S15"}, {"measurement": "specific lysis at half-maximum, A20 cells, S15 CTL", "setting": "S15 CTL / A20 cells", "result": 13, "unit": "%"}, {"measurement": "concentration for half-maximal lysis of A20 Fas^− cells by S15 CTL", "setting": "[2]", "result": "not detectably lysed"}]}
{"substance": "S256A ({IASA″}-YIPAAEK(Benzoyl(4-N3))I)", "values": [{"measurement": "normalized relative antigenic activities over seven CTL clones", "setting": "[1]", "result": "0.1 to 6"}, {"measurement": "dissociation of ligand from TCR compared with wild-type ligand", "setting": "TCR on CTL S17", "result": "faster"}]}
{"substance": "I254A ({IASA}-YAPSAEK(Benzoyl(4-N3))I)", "values": [{"measurement": "normalized relative antigenic activities over seven CTL clones", "setting": "[1]", "result": "0.1 to 6"}]}
{"substance": "IASA-YIPSAEK(IASA)I", "values": [{"measurement": "plateau of specific lysis, S15 CTL", "setting": "S15 CTL", "result": "even lower plateau of lysis"}]}
{"substance": "P255S ({IASA}-YISSAEK(Benzoyl(4-N3))I; not fully specified)", "values": [{"measurement": "dissociation of ligand from TCR compared with wild-type ligand", "setting": "TCR on CTL S17", "result": "considerably slower"}]}
{"substance": "E258A ({IASA}-YIPSAAK(Benzoyl(4-N3))I)", "values": [{"measurement": "dissociation of ligand from TCR compared with wild-type ligand", "setting": "TCR on CTL S4", "result": "considerably slower"}]}
{"substance": "P255L ({IASA}-YILSAEK(Benzoyl(4-N3))I; not fully specified)", "values": [{"measurement": "concentration required for maximal inhibition relative to K259(BA), S14 CTL", "setting": "S14 CTL", "result": "~10", "unit": "fold"}]}
{"substance": "P255A ({IASA}-YIASAEK(Benzoyl(4-N3))I; not fully specified)", "values": [{"measurement": "normalized relative antigenic activities over seven CTL clones", "setting": "[1]", "result": "0.1 to 6"}, {"measurement": "dissociation of ligand from TCR compared with wild-type ligand", "setting": "TCR on CTL T1", "result": "faster"}]}
